ChEMBL document CHEMBL3351699, “Diarylthiazole: an antimycobacterial scaffold potentially targeting PrrB-PrrA two-component system” (J Med Chem, 2014)
≈ marks a conversion by molar mass, not a printed value. Calls of active or inactive are those of the source. No cut-off for these calls is given here.

Key:
[1] = test system: Mycobacterium tuberculosis; test: Bactericidal activity against Mycobacterium tuberculosis H37Rv ATCC 27294 after 5 days by microdilution method; assay type: functional; conditions: H37Rv ATCC 27294, 120 h
[2] = test system: Mycobacterium tuberculosis; test: Induction of cytochrome ubiquinol oxidase gene expression in Mycobacterium tuberculosis H37Rv ATCC 27294 at 7.5 ug/mL incubated for 4 hrs by DNA microarray analysis; assay type: functional, organism-based
Outline: (§1)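 Total RNA was isolated from compound-treated Mtb cultures and hybridised on DNA microarrays, with RNA from an untreated Mtb culture as the control.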

[3] = test system: Mycobacterium tuberculosis; test: Antimicrobial activity against Mycobacterium tuberculosis H37Rv ATCC 27294 assessed as growth inhibition after 5 days by microdilution method; assay type: functional; conditions: H37Rv ATCC 27294, 120 h
[4] = test system: Mycobacterium tuberculosis; test: Induction of anaerobic state electron transport chain maintenance related gene expression in Mycobacterium tuberculosis H37Rv ATCC 27294 at 7.5 ug/mL incubated for 4 hrs by DNA microarray analysis; assay type: functional, organism-based; outline: as §1
[5] = test system: Mycobacterium tuberculosis; test: Induction of nitrate reductase gene expression in Mycobacterium tuberculosis H37Rv ATCC 27294 at 7.5 ug/mL incubated for 4 hrs by DNA microarray analysis; assay type: functional, organism-based; outline: as §1
[6] = Solubility of the compound; assay type: physicochemical
[7] = test system: Mycobacterium tuberculosis; test: Induction of fumarate reductase gene expression in Mycobacterium tuberculosis H37Rv ATCC 27294 at 7.5 ug/mL incubated for 4 hrs by DNA microarray analysis; assay type: functional, organism-based; outline: as §1
[8] = test system: Mycobacterium tuberculosis; test: Reduction in RNA polymerase subunits gene expression in Mycobacterium tuberculosis H37Rv ATCC 27294 at 7.5 ug/mL incubated for 4 hrs by DNA microarray analysis; assay type: functional, organism-based; outline: as §1
[9] = test system: Mycobacterium tuberculosis; test: Antimicrobial activity against Mycobacterium tuberculosis H37Rv ATCC 27294 infected in human THP1 cells assessed as reduction in bacterial count at 2 times MIC relative to untreated control; assay type: functional, THP-1
[10] = test system: Mycobacterium tuberculosis; test: Ratio of MBC for Mycobacterium tuberculosis H37Rv ATCC 27294 to MIC for Mycobacterium tuberculosis H37Rv ATCC 27294; assay type: functional
[11] = test system: Mycobacterium tuberculosis; test: Reduction in sigma factors gene expression in Mycobacterium tuberculosis H37Rv ATCC 27294 at 7.5 ug/mL incubated for 4 hrs by DNA microarray analysis; assay type: functional, organism-based; outline: as §1
[12] = test system: Mycobacterium tuberculosis; test: Reduction in protein synthesis related gene expression in Mycobacterium tuberculosis H37Rv ATCC 27294 at 7.5 ug/mL incubated for 4 hrs by DNA microarray analysis; assay type: functional, organism-based; outline: as §1
[13] = test system: Mycobacterium tuberculosis; test: Induction of oxido-reductases gene expression in Mycobacterium tuberculosis H37Rv ATCC 27294 at 7.5 ug/mL incubated for 4 hrs by DNA microarray analysis; assay type: functional, organism-based; outline: as §1
[14] = test system: Mycobacterium tuberculosis; test: Reduction in aminoacyl t-RNA synthetases gene expression in Mycobacterium tuberculosis H37Rv ATCC 27294 at 7.5 ug/mL incubated for 4 hrs by DNA microarray analysis; assay type: functional, organism-based; outline: as §1
[15] = test system: Mycobacterium tuberculosis; test: Antimicrobial activity against Mycobacterium tuberculosis H37Rv ATCC 27294 assessed as reduction in bacterial count relative to untreated control; assay type: functional
Outline: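 About 10⁶ Mtb cells/mL exposed to compound for 10 days; viable count read as Log₁₀ CFU/mL reduction versus untreated controls.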

[16] = test system: Mycobacterium tuberculosis; test: Reduction in RNA metabolism related gene expression in Mycobacterium tuberculosis H37Rv ATCC 27294 at 7.5 ug/mL incubated for 4 hrs by DNA microarray analysis; assay type: functional, organism-based; outline: as §1
[17] = test system: Mycobacterium tuberculosis; test: Induction of prrB gene expression in Mycobacterium tuberculosis H37Rv ATCC 27294 at 7.5 ug/mL incubated for 4 hrs by DNA microarray analysis; assay type: functional
Outline: (§2)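 Total RNA was isolated from treated Mtb cells and analysed by DNA microarray. RNA from an untreated Mtb culture served as the control, and expression was reported as mean fold change relative to that untreated control.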

[18] = test system: Mycobacterium tuberculosis; test: Induction of fatty acid metabolism related gene expression in Mycobacterium tuberculosis H37Rv ATCC 27294 at 7.5 ug/mL incubated for 4 hrs by DNA microarray analysis; assay type: functional, organism-based; outline: as §1
[19] = test system: Mycobacterium tuberculosis; test: Reduction in ribosomal protein synthesis related gene expression in Mycobacterium tuberculosis H37Rv ATCC 27294 at 7.5 ug/mL incubated for 4 hrs by DNA microarray analysis; assay type: functional, organism-based; outline: as §1
[20] = test system: Mycobacterium tuberculosis; test: Induction of prrA gene expression in Mycobacterium tuberculosis H37Rv ATCC 27294 at 7.5 ug/mL incubated for 4 hrs by DNA microarray analysis; assay type: functional; outline: as §2
[21] = target: T1, Enoyl-[acyl-carrier-protein] reductase [NADH] (Mycobacterium tuberculosis, UniProt P9WGR1); test: Inhibition of Mycobacterium tuberculosis InhA using NADH and dodecyl coA substrate by LC-MS/MS method
T1 sequence (P9WGR1 whole entry): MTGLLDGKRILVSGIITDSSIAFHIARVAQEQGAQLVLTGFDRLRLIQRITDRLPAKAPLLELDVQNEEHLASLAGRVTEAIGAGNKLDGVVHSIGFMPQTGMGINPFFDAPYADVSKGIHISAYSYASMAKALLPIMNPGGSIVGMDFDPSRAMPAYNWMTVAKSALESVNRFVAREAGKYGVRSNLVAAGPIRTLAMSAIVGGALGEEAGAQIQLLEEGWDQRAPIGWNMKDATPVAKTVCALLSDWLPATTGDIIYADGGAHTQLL

Compound: CCCc1cc(-c2nc(-c3ccncc3)cs2)ccn1
- MBC [1]: 0.8 µg/mL (≈ 2.84 µM)
- Activity [2]: Active
- MIC80 [3]: 0.4 µg/mL (≈ 1.42 µM)
- Activity [4]: Active
- Activity [5]: Active
- solubility [6]: 91.5 µM (≈ 25.7 µg/mL)
- Activity [7]: Active
- Activity [8]: Active
- log10CFU/ml [9]: 1.5
- Ratio [10]: 2
- Activity [11]: Active
- Activity [12]: Active
- Activity [13]: Active
- Activity [14]: Active
- log10CFU/ml [15]: 3
- Activity [16]: Active
- fold change (FC) [17]: 0.7
- Activity [18]: Active
- Activity [19]: Active
- fold change (FC) [20]: 0.7
- IC50 [21]: > 50 µM
